Measurements collected from several papers.
Lines come from different studies, so protocols differ.
Target: Rho-associated protein kinase 2 (ROCK2, Homo sapiens, UniProt O75116)

C#Cc1cnc(Nc2ccnc(CO)c2)nc1Nc1ccccc1S(C)(=O)=NC#N (stereo not drawn)  remaining signal (cell-free assay; 1 µM): 49%
C[C@H]1CC[C@H](n2c3cnccc3c3cnc(Nc4ccc5c(n4)CCN(C(=O)CO)C5)nc32)CC1  remaining signal (cell-free assay; 1 µM): 95%
C#Cc1cc(-c2cc(Nc3nc(N[C@@H](C)c4ccc(F)cn4)ncc3Cl)n[nH]2)ccc1C=O  inhibition (enzyme activity, inhibitor; 0.2 µM): 5.91%
Cc1cc(O)c(-c2ccc([C@@H](C)CN(C)C)cc2)c2c1[nH]c(=O)c1sccc12  inhibition (enzyme activity, inhibitor; 0.1 µM): 14.6%
C=CC(=O)N1CCC[C@@H](n2nc(-c3ccc(Oc4ccccc4)cc3)c3c(N)ncnc32)C1  inhibition (enzyme activity, inhibitor; 1 µM): 0%
N#Cc1ccc(NC(=O)Nc2ccccc2)cc1  remaining binding (cell-free assay, competition with immobilised ligand; 25 µM): 63%
CCCCC(=O)Nc1ccc(-c2ccc3ncn(CCC)c(=O)c3c2)cn1  remaining binding (binding, competition with immobilised ligand; 0.5 µM): 100%
CN1CCN(C(=O)c2ccc(NC(=O)Nc3ccc(N(C)c4ccnc(Nc5ccc(CS(C)(=O)=O)cc5)n4)cc3)cc2)CC1  remaining binding (binding; 1 µM): 1.5%
CC#CC(=O)N1CCC[C@H]1c1nc(-c2ccc(C(=O)Nc3ccccn3)cc2)c2c(N)nccn12  inhibition (enzyme activity, inhibitor; 1 µM): 29%
